Test results: ChEMBL document CHEMBL4118021, “Studies of TAK1-centered polypharmacology with novel covalent TAK1 inhibitors” (Bioorg Med Chem, 2017)
Active and inactive are the calls of the source. The rule behind the calls is not given here.

Experiments:
[1] = biological target: Proteasome Macropain subunit MB1 (Homo sapiens) (UniProt P28074); assay: Binding affinity to PSMB5 in human NCI-H23 cells at 1 uM by mass spectrometry based pull down assay; assay type: cell-based
[2] = biological target: Src substrate cortactin (Homo sapiens) (UniProt Q14247); assay: Binding affinity to CTTN in human NCI-H358 cells at 1 uM by mass spectrometry based pull down assay; assay type: cell-based
[3] = biological target: Cyclin-dependent kinase 4 (Homo sapiens) (UniProt P11802); assay: Binding affinity to CDK4 in human NCI-H23 cells at 1 uM by mass spectrometry based pull down assay; assay type: cell-based
[4] = biological target: T1, 80S Ribosome (Homo sapiens) (UniProt P08865+P42677+P62753+P15880+P23396+P61247+P62701+P22090+P46782+P62081+P62241+P46781+P46783+P62280+P25398+P62277+P62263+P62841+P62244+P62249+P08708+P62269+P39019+P60866+P63220+P62266+P62847+P62851+P62854+P62979+P62857+P62273+P62861+P39023+P36578+P46777+Q02878+P18124+P62424+P62917+P32969+P27635+P62906+P62913+P30050+P26373+P40429+P50914+P61313+P18621+Q07020+Q02543+P84098+P46778+P35268+P62829+P62750+P83731+P61254+P61353+P46776+P46779+P47914+P62888+P62899+P62910+P49207+P42766+P18077+Q9Y3U8+P83881+P61927+P61513+P63173+P62891+P62945+P05388+P05386); assay: Binding affinity to RPS9 in human NCI-H358 cells at 1 uM by mass spectrometry based pull down assay; assay type: cell-based
[5] = biological target: T1, 80S Ribosome (Homo sapiens); assay: Binding affinity to RPL28 in human NCI-H23 cells at 1 uM by mass spectrometry based pull down assay; assay type: cell-based
[6] = biological target: Heterogeneous nuclear ribonucleoprotein D0 (Homo sapiens) (UniProt Q14103); assay: Binding affinity to HNRNPD in human NCI-H358 cells at 1 uM by mass spectrometry based pull down assay; assay type: cell-based
[7] = biological target: Interleukin enhancer-binding factor 2 (Homo sapiens) (UniProt Q12905); assay: Binding affinity to ILF2 in human NCI-H23 cells at 1 uM by mass spectrometry based pull down assay; assay type: cell-based
[8] = biological target: T2, Serine/threonine-protein kinase 4 (Homo sapiens) (UniProt Q13043); assay: Binding affinity to STK4 in human NCI-H23 cells at 1 uM by mass spectrometry based pull down assay; assay type: cell-based
T2 sequence (whole entry): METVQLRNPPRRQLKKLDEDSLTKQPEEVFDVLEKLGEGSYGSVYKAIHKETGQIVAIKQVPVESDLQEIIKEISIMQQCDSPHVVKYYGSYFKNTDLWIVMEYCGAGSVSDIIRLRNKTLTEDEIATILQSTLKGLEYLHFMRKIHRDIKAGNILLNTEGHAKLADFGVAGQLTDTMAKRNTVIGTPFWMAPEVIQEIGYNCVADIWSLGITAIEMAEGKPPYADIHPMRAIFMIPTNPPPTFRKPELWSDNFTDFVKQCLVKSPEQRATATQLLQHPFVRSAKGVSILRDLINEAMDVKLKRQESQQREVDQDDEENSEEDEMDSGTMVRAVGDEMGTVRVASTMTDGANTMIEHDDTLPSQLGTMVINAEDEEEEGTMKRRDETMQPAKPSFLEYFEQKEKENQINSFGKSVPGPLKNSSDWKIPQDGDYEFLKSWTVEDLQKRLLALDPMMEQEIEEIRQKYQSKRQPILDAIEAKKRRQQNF

[9] = biological target: MAP kinase-activated protein kinase 5 (Homo sapiens) (UniProt Q8IW41); assay: Binding affinity to MAPKAPK5 in human NCI-H23 cells at 1 uM by mass spectrometry based pull down assay; assay type: cell-based
[10] = biological target: Acidic leucine-rich nuclear phosphoprotein 32 family member B (Homo sapiens) (UniProt Q92688); assay: Binding affinity to ANP32B in human NCI-H358 cells at 1 uM by mass spectrometry based pull down assay; assay type: cell-based
[11] = biological target: YTH domain-containing family protein 2 (Homo sapiens) (UniProt Q9Y5A9); assay: Binding affinity to YTHDF2 in human NCI-H358 cells at 1 uM by mass spectrometry based pull down assay; assay type: cell-based
[12] = biological target: T3, Mitogen-activated protein kinase kinase kinase 7 (Homo sapiens) (UniProt O43318); assay: Inhibition of biotin-labeled N-(2-(2-(2-(2-(4-(4-((4-((2-Acrylamidophenyl)amino)-5-chloropyrimidin-2-yl)amino)phenyl)piperazin-1-yl)ethoxy)ethoxy)ethoxy)ethyl)-5-((3aS,4S,6aR)-2-oxohexahydro-1H-thieno[3,4-d]imidazol-4-yl)pentanamide probe binding to TAK1 in human NCI-H358 cells at 10 uM after 6 hrs by immunoblot based competitive pull down assay; assay type: cell-based
T3 sequence (whole entry): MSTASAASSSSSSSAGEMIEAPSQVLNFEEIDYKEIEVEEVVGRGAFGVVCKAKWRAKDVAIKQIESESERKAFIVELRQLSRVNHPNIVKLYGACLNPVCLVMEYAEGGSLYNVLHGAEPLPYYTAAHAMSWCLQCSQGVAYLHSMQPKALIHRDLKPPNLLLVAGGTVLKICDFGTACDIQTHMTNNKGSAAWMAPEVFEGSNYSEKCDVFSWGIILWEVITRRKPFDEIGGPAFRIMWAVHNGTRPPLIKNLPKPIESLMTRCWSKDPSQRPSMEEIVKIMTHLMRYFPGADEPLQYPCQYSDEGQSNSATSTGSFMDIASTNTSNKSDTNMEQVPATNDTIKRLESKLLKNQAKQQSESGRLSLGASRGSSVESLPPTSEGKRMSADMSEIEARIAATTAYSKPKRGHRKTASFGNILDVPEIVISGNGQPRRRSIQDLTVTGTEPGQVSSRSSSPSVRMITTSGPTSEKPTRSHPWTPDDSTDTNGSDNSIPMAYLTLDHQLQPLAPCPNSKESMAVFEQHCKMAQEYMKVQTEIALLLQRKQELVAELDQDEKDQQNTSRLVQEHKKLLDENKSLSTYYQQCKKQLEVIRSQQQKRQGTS
Outline: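 H358 cells given 1 or 10 μM compound for 6 h, medium removed, cells rinsed twice with cold PBS and lysed in MPER buffer. Lysates incubated overnight at 4 °C with 1 μM biotinylated covalent probe, captured on streptavidin beads, and TAK1 recovery assessed by immunoblotting with anti-TAK1 antibody.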

[13] = biological target: T3, Mitogen-activated protein kinase kinase kinase 7 (Homo sapiens); assay: Inhibition of TAK1 in RA patient-derived synovial fibroblasts assessed as inhibition of IL-1alpha-induced cytokine secretion at 3 uM preincubated for 3 hrs followed by IL-1alpha stimulation measured after 18 hrs by sandwich immunoassay
Outline: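 Primary RA synovial fibroblasts (donor RA2159) seeded 1000 cells/well and grown ~24 h at 37 °C, 5% CO2. Starved overnight in basal medium, then ~4 h in basal medium with 0.1% BSA. Two adjacent wells pooled per replicate, in biological duplicate. Supernatants diluted 1:3 and run on Luminex 27-plex/21-plex sandwich immunoassays for 48 analytes, with spiked-ligand and mock-supernatant background controls.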

[14] = biological target: Ribosomal protein S6 kinase alpha-3 (Homo sapiens) (UniProt P51812); assay: Inhibition of RSK2 domain2 in human SKCO1 cells at 1 uM after 4 hrs using biotin labeled DLKPSNILYVDESGNPESIR probe by mass-spectrometric analysis relative to control; assay type: cell-based
Sequence of Ribosomal protein S6 kinase alpha-3 (Homo sapiens) (P51812 whole entry, the tested form may be a part): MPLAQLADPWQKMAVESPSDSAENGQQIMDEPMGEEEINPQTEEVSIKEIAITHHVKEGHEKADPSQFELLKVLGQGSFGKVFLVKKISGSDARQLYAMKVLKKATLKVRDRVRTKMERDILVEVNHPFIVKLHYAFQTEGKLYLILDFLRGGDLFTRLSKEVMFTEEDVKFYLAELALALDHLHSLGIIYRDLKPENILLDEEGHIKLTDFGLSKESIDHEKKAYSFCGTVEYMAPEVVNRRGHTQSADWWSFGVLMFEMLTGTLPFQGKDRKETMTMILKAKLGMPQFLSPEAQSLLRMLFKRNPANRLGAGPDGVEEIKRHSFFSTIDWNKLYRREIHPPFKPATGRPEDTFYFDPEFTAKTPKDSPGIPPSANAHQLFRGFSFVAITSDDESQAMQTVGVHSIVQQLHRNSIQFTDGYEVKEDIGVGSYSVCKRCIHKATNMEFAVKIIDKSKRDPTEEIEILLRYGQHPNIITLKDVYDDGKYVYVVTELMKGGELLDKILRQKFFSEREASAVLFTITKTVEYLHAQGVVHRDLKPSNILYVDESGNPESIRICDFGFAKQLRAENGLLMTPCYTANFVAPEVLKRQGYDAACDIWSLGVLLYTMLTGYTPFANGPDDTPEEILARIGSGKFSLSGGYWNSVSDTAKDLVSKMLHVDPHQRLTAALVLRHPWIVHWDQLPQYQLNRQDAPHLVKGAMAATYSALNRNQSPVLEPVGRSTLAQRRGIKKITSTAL

Sequence of Acidic leucine-rich nuclear phosphoprotein 32 family member B (Homo sapiens) (Q92688 whole entry, the tested form may be a part): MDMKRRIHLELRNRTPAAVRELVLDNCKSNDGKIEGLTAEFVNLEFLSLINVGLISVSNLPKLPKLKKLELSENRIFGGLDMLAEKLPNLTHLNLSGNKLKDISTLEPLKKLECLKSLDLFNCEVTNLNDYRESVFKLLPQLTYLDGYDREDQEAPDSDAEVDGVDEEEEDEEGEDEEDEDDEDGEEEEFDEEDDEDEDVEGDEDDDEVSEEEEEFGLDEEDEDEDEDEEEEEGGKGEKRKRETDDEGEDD
Sequence of YTH domain-containing family protein 2 (Homo sapiens) (Q9Y5A9 whole entry, the tested form may be a part): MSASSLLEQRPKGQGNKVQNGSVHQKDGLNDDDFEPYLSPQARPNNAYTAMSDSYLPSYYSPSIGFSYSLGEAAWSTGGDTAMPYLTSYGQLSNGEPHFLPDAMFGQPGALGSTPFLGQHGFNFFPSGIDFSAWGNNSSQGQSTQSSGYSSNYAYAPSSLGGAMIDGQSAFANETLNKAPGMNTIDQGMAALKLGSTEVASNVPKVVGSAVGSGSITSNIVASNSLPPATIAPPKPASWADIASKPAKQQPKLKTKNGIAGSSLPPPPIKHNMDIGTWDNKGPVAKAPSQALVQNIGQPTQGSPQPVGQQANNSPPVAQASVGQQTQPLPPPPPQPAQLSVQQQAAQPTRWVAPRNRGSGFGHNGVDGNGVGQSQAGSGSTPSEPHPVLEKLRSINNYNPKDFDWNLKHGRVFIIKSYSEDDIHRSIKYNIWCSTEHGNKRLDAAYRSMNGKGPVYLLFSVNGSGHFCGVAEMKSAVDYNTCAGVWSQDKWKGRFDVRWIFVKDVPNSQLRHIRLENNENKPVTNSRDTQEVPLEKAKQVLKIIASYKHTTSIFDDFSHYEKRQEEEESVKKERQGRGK
Sequence of Heterogeneous nuclear ribonucleoprotein D0 (Homo sapiens) (Q14103 whole entry): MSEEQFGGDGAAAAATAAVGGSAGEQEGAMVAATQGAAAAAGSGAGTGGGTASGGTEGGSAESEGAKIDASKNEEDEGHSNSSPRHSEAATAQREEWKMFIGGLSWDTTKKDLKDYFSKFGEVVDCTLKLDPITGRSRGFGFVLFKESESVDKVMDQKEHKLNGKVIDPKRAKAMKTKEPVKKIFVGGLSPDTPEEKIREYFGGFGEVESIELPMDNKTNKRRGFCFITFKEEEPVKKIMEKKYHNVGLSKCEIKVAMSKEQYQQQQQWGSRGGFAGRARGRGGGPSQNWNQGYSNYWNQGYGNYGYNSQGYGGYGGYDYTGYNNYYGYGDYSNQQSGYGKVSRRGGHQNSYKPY
Sequence of Proteasome Macropain subunit MB1 (Homo sapiens) (P28074 whole entry): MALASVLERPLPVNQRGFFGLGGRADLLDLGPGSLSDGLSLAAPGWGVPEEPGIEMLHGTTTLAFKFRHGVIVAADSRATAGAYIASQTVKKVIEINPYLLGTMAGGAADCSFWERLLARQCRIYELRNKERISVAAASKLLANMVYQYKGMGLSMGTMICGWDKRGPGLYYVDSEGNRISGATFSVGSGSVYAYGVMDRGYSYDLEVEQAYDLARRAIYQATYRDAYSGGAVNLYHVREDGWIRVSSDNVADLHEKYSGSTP
Sequence of Src substrate cortactin (Homo sapiens) (Q14247 whole entry): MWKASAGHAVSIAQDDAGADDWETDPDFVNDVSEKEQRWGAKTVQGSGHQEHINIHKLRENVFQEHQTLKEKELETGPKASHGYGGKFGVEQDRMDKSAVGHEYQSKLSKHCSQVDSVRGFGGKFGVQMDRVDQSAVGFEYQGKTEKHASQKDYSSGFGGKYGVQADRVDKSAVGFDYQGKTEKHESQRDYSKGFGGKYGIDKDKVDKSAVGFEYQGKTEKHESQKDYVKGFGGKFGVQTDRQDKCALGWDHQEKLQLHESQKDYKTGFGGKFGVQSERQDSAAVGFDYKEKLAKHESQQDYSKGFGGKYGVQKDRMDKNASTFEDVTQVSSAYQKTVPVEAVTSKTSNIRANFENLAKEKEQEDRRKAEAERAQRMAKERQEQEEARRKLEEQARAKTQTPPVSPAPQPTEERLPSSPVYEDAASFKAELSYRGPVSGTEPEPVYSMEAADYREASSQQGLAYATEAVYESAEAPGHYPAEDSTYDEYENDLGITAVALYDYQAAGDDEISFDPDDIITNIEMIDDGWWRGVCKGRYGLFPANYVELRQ
Sequence of Interleukin enhancer-binding factor 2 (Homo sapiens) (Q12905 whole entry): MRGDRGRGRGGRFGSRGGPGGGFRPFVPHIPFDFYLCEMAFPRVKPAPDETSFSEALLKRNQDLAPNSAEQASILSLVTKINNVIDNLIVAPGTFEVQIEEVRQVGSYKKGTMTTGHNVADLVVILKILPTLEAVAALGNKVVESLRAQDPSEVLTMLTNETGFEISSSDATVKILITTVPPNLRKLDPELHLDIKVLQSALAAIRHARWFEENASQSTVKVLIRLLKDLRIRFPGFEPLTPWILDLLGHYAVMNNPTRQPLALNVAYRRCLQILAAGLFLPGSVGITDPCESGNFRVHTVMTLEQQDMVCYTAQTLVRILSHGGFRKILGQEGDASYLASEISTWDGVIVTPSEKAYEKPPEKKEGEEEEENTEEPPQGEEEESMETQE
Sequence of MAP kinase-activated protein kinase 5 (Homo sapiens) (Q8IW41 whole entry): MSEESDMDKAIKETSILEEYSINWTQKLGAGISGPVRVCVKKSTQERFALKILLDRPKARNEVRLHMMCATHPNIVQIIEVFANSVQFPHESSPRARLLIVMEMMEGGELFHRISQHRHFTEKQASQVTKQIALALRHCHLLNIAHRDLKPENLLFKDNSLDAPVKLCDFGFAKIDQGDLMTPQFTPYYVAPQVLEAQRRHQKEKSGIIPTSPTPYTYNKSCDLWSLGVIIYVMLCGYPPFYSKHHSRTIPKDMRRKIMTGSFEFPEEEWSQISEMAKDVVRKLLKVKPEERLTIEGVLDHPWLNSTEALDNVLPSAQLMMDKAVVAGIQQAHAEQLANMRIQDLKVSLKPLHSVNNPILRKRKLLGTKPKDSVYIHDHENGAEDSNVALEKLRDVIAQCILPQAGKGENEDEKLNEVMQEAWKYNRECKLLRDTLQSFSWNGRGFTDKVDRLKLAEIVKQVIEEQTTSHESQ
Sequence of Cyclin-dependent kinase 4 (Homo sapiens) (P11802 whole entry): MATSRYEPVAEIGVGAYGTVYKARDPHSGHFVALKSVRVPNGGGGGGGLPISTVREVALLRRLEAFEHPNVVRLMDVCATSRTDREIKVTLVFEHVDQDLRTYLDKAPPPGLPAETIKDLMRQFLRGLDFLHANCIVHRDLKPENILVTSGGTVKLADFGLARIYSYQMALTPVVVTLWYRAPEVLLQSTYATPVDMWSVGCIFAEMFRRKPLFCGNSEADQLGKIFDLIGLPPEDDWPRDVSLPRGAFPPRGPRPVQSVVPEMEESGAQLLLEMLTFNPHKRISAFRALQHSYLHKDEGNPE

| Activity [1] | Activity [2] | Activity [3] | Activity [4] | Activity [5] | Activity [6] | Activity [7] | Activity [8] | Activity [9] | Activity [10] | Activity [11] | Compound | inhibition [12] | inhibition [13] | inhibition [14] [%] |
| --- | --- | --- | --- | --- | --- | --- | --- | --- | --- | --- | --- | --- | --- | --- |
| Active | Active | Active | Active | Active | Active | Active | Active | Active | Active | Active | C=CC(=O)Nc1ccccc1Nc1nc(Nc2ccc(N3CCN(CCOCCOCCOCCNC(=O)CCCC[C@@H]4SC[C@@H]5NC(=O)N[C@@H]54)CC3)cc2)ncc1Cl | – | – | – |
| – | – | – | – | – | – | – | – | – | – | – | C=CC(=O)Nc1ccccc1Oc1nc(Nc2cnn(CCOC)c2)ncc1Cl | Active | Active | -9.3 |
